Test results reported in ChEMBL document CHEMBL5252539, “In vitro biological evaluation of new antimycobacterial salicylanilide-tuftsin conjugates” (Eur J Med Chem, 2017).
≈ marks a conversion by molar mass, not a printed value. Calls of active or inactive are those of the source. No cut-off for these calls is given here. *1 amine or outer side, *2 acyl side, *3 side chain or, on linkers, in order; H or OH if unused. Where a SMILES comes first, the peptide text is derived from it. [ ]: non-standard residue; d: D form. The star is where a group is joined. X4 = O=C(Nc1ccc(C(F)(F)F)cc1)c1cc(/C=N\OCC(=O)*)ccc1O; X2 = C/C(=N\OCC(=O)*)c1ccc(NC(=O)c2cc(Br)ccc2O)cc1; X1 = C/C(=N\OCC(=O)[*:2])c1ccc(N[*:1])cc1; Benzoyl(5-Br-2-OH) = O=C(c1cc(Br)ccc1O)*; Decanoyl = CCCCCCCCCC(=O)*; Butyryl = CCCC(=O)*

Legend:
[1] = test system: Mycobacterium tuberculosis; experiment: Antimycobacterial activity against Mycobacterium tuberculosis H37Rv ATCC 27294 assessed as reduction in colony forming unit after 28 days by serial dilution method; type: functional, organism-based; details: time 28.0 day
Method in brief: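 After the 4-week MIC incubation in Sula semisynthetic medium (pH 6.5), growth inhibition confirmed by plating on Löwenstein-Jensen solid medium and counting colony forming units.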

[2] = test system: Mycobacteroides abscessus; experiment: Antimycobacterial activity against Mycobacterium abscessus ATCC 19977 assessed as reduction in colony forming unit after 7 days by serial dilution method; type: functional, organism-based; details: time 7.0 day
Method in brief: (§1)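 MIC determined in Sula semisynthetic medium, pH 6.5, 1 week incubation. Growth inhibition confirmed by plating on Löwenstein-Jensen solid medium and counting CFU. Bacteria inoculated without drug served as growth control.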

[3] = test system: MONO-MAC-6; experiment: Cytostatic activity against human MONO-MAC-6 cells assessed as reduction in cell viability incubated for 24 hrs by MTT assay; type: functional, cell-based; details: MONO-MAC-6, 24 h
Method in brief: (§2)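 MTT viability assay after 24 h exposure of MonoMac6 human monocytic cells or HepG2 human hepatocellular carcinoma cells. Top concentration 200 μM. IC50 taken from dose-response curves as the concentration reducing viability to 50% of maximal.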

[4] = test system: HepG2; experiment: Cytostatic activity against human HepG2 cells assessed as reduction in cell viability incubated for 24 hrs by MTT assay; type: functional, cell-based; details: HepG2, 24 h; method in brief: as §2
[5] = Selectivity index, ratio of IC50 for cytostatic activity against human MONO-MAC-6 cells to MIC for antimycobacterial activity against Mycobacterium tuberculosis H37Rv ATCC 27294; type: toxicity, cell-based; details: read-out: Selectivity Index
Method in brief: (§3)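 MTT assay on MonoMac6 or HepG2 cells after 24 h exposure, top concentration 200 µM. SI = IC50 (µM)/MIC (µM) against H37Rv from the 4-week Sula medium assay.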

[6] = Selectivity index, ratio of IC50 for cytostatic activity against human HepG2 cells to MIC for antimycobacterial activity against Mycobacterium tuberculosis H37Rv ATCC 27294; type: toxicity, cell-based; details: read-out: Selectivity Index; method in brief: as §3
[7] = test system: Mycobacterium tuberculosis; experiment: […] antimycobacterial activity against Mycobacterium tuberculosis H37Rv ATCC 27294 infected in human MONO-MAC-6 cells assessed as reduction in colony forming unit at 125 uM for 6 days by colony counting based analysis; type: functional, organism-based; details: time 6.0 day
Method in brief: (§4)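 MonoMac6 monolayers infected with H37Rv, then treated with compound at 125 or 250 µM for 3 days. Treatment repeated with fresh compound solution for another 3 days. Intracellular bacteria quantified as CFU against untreated infected cells.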

[8] = test system: Mycobacterium tuberculosis; experiment: […] antimycobacterial activity against Mycobacterium tuberculosis H37Rv ATCC 27294 infected in human MONO-MAC-6 cells assessed as reduction in colony forming unit at 250 uM for 6 days by colony counting based analysis; type: functional, organism-based; details: time 6.0 day; method in brief: as §4
[9] = test system: Mycobacterium tuberculosis; experiment: Antimycobacterial activity against Mycobacterium tuberculosis H37Rv ATCC 27294 assessed as reduction in bacterial growth after 21 days by serial dilution method; type: functional; details: H37Rv ATCC 27294, 504 h, time 21 day
Method in brief: (§5)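 Broth MIC in Sula semisynthetic medium, pH 6.5; 4-week incubation, with 21-day values […] where indicated. Drug-free inoculated bacteria served as growth control. MIC also expressed as drug content (µg/mL) = MIC (µM) × average SAL molar mass × number of SAL per conjugate / 1000.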

[10] = test system: Mycobacteroides abscessus; experiment: Antimycobacterial activity against Mycobacterium abscessus ATCC 19977 assessed as reduction in bacterial growth after 7 days by serial dilution method; type: functional; details: ATCC 19977, 168 h, time 7 day; method in brief: as §1
[11] = test system: Mycobacterium tuberculosis; experiment: Antimycobacterial activity against Mycobacterium tuberculosis H37Rv ATCC 27294 assessed as reduction in bacterial growth after 28 days by serial dilution method; type: functional; details: H37Rv ATCC 27294, 672 h, time 28 day; method in brief: as §5
[12] = Retention time of the compound by RP-HPLC analysis; type: physicochemical
Method in brief: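 Analytical RP-HPLC on a C18 column (5 μm, 100 Å, 4.6 × 150 mm). Eluent A 0.1% TFA in water, eluent B 0.1% TFA in acetonitrile-water 80:20. Gradient 0% B for 5 min, to 60% B at 15 min, to 100% B at 25 min. Flow 1 mL/min, detection at 220 nm.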

[13] = Stability in rat liver lysosomal homogenate assessed as drug degradation at 50 uM and measured upto 24 hrs by HPLC-MS analysis; type: ADME, subcellular, Lysosome; details: tissue homogenate
Method in brief: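 Conjugates incubated in rat liver lysosomal homogenate. Reaction mixtures sampled at 5 min, 1 h, 2 h, 4 h, 8 h and 24 h and analysed by HPLC-MS (chromatograms and mass spectra) to identify intact conjugate, fragments and cleavage sites.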

## C/C(=N\OCC(=O)N[C@H](C(=O)O)[C@@H](C)O)c1ccc(NC(=O)c2cc(Br)ccc2O)cc1
[1]
  Activity: Active
[2]
  Activity: Active
[3]
  IC50: > 200 µM
[4]
  IC50: > 200 µM
[5]
  selectivity ratio: > 0.5
[6]
  selectivity ratio: > 0.5
[7]
  Activity: Active
[8]
  Activity: Active
[9]
  MIC: 394 µM (≈ 200 µg/mL)

## C/C(=N\OCC(=O)NCC(=O)O)c1ccc(NC(=O)c2cc(Br)ccc2O)cc1
[1]
  Activity: Active
[2]
  Activity: Active
[3]
  IC50: > 200 µM
[4]
  IC50: > 200 µM
[5]
  selectivity ratio: > 0.9
[6]
  selectivity ratio: > 0.9
[7]
  Activity: Active
[8]
  Activity: Active
[9]
  MIC: 215 µM (≈ 100 µg/mL)

## C[C@@H](O)[C@H](NC(=O)CNC(=O)[C@H](CCCCN)NC(=O)[C@@H]1CCCN1C(=O)[C@H](CCCCN)NC(=O)[C@@H](NC(=O)CNC(=O)[C@H](CCCCN)NC(=O)[C@@H]1CCCN1C(=O)[C@H](CCCCN)NC(=O)[C@@H](NC(=O)CNC(=O)[C@H](CCCCN)NC(=O)[C@@H]1CCCN1C(=O)[C@H](CCCCN)NC(=O)[C@@H](NC(=O)CO/N=C\c1ccc(O)c(C(=O)Nc2ccc(C(F)(F)F)cc2)c1)[C@@H](C)O)[C@@H](C)O)[C@@H](C)O)C(=O)N[C@@H](CCCCN)C(=O)N1CCC[C@H]1C(=O)N[C@@H](CCCCN)C(=O)NCC(N)=O (X4-TKPKGTKPKGTKPKGTKPKG-NH2)
[10]
  MIC: 41.2 µM (≈ 100 µg/mL)
[1]
  Activity: Active
[2]
  Activity: Active
[3]
  IC50: > 200 µM
[4]
  IC50: > 200 µM
[5]
  selectivity ratio: > 2.4
[6]
  selectivity ratio: > 2.4
[7]
  Activity: Active
[8]
  Activity: Active
[9]
  MIC: 82.4 µM (≈ 200 µg/mL)

## CCCC(=O)NCCCC[C@H](NC(=O)[C@@H]1CCCN1C(=O)[C@H](CCCCN)NC(=O)[C@@H](NC(=O)CO/N=C(\C)c1ccc(NC(=O)c2cc(Br)ccc2O)cc1)[C@@H](C)O)C(=O)NCC(=O)N[C@H](C(=O)N[C@@H](CCCCN)C(=O)N1CCC[C@H]1C(=O)N[C@@H](CCCCN)C(=O)NCC(=O)N[C@H](C(=O)N[C@@H](CCCCN)C(=O)N1CCC[C@H]1C(=O)N[C@@H](CCCCN)C(=O)NCC(=O)N[C@H](C(=O)N[C@@H](CCCCN)C(=O)N1CCC[C@H]1C(=O)N[C@@H](CCCCN)C(=O)NCC(N)=O)[C@@H](C)O)[C@@H](C)O)[C@@H](C)O ({Benzoyl(5-Br-2-OH)}-[X1]TKPK(Butyryl)GTKPKGTKPKGTKPKG-NH2)
[11]
  MIC: 63.4 µM (≈ 160 µg/mL)
[12]
  Retention_time: 14.7 min
[10]
  MIC: 79.3 µM (≈ 200 µg/mL)
[1]
  Activity: Active
[2]
  Activity: Active
[3]
  IC50: > 200 µM
[4]
  IC50: 81.6 µM
[5]
  selectivity ratio: > 3.2
[6]
  selectivity ratio: 1.3
[7]
  Activity: Active
[8]
  Activity: Active

## CCCCCCCCCC(=O)NCCCC[C@H](NC(=O)[C@@H]1CCCN1C(=O)[C@H](CCCCN)NC(=O)[C@@H](NC(=O)CO/N=C(\C)c1ccc(NC(=O)c2cc(Br)ccc2O)cc1)[C@@H](C)O)C(=O)NCC(N)=O ({Benzoyl(5-Br-2-OH)}-[X1]TKPK(Decanoyl)G-NH2)
[10]
  MIC: 186 µM (≈ 200 µg/mL)
[1]
  Activity: Active
[2]
  Activity: Active
[3]
  IC50: 72.6 µM
[4]
  IC50: 55.8 µM
[5]
  selectivity ratio: 0.4
[6]
  selectivity ratio: 0.3
[13]
  Stability: Unstable
[7]
  Activity: Active
[8]
  Activity: Active
[9]
  MIC: 186 µM (≈ 200 µg/mL)

## C/C(=N\OCC(=O)NCCCC[C@H](NC(=O)[C@@H]1CCCN1C(=O)[C@H](CCCCN)NC(=O)[C@@H](NC(=O)CO/N=C(\C)c1ccc(NC(=O)c2cc(Br)ccc2O)cc1)[C@@H](C)O)C(=O)NCC(=O)N[C@H](C(=O)N[C@@H](CCCCN)C(=O)N1CCC[C@H]1C(=O)N[C@@H](CCCCN)C(=O)NCC(=O)N[C@H](C(=O)N[C@@H](CCCCN)C(=O)N1CCC[C@H]1C(=O)N[C@@H](CCCCN)C(=O)NCC(=O)N[C@H](C(=O)N[C@@H](CCCCN)C(=O)N1CCC[C@H]1C(=O)N[C@@H](CCCCN)C(=O)NCC(N)=O)[C@@H](C)O)[C@@H](C)O)[C@@H](C)O)c1ccc(NC(=O)c2cc(Br)ccc2O)cc1 ({Benzoyl(5-Br-2-OH)}-[X1]TKPK(X2)GTKPKGTKPKGTKPKG-NH2)
[11]
  MIC: 42.2 µM (≈ 120 µg/mL)
[12]
  Retention_time: 16.3 min
[10]
  MIC: 70.4 µM (≈ 200 µg/mL)
[1]
  Activity: Active
[2]
  Activity: Active
[3]
  IC50: 39.1 µM
[4]
  IC50: 79.7 µM
[5]
  selectivity ratio: 0.9
[6]
  selectivity ratio: 1.9
[13]
  Stability: Unstable
[7]
  Activity: inactive
[8]
  Activity: Active

## C/C(=N\OCC(=O)N[C@H](C(=O)N[C@@H](CCCCN)C(=O)N1CCC[C@H]1C(=O)N[C@@H](CCCCN)C(=O)NCC(=O)O)[C@@H](C)O)c1ccc(NC(=O)c2cc(Br)ccc2O)cc1 ({Benzoyl(5-Br-2-OH)}-[X1]TKPKG-OH)
[11]
  MIC: 65.3 µM (≈ 60 µg/mL)
[10]
  MIC: 218 µM (≈ 200 µg/mL)
[1]
  Activity: Active
[2]
  Activity: Active
[3]
  IC50: > 200 µM
[4]
  IC50: 191 µM
[5]
  selectivity ratio: > 3.1
[6]
  selectivity ratio: 2.9
[13]
  Stability: Unstable
[7]
  Activity: Active
[8]
  Activity: Active

## C/C(=N\OCC(=O)N[C@H](C(=O)N[C@@H](CCCCN)C(=O)N1CCC[C@H]1C(=O)N[C@@H](CCCCN)C(=O)NCC(=O)N[C@H](C(=O)N[C@@H](CCCCN)C(=O)N1CCC[C@H]1C(=O)N[C@@H](CCCCN)C(=O)NCC(N)=O)[C@@H](C)O)[C@@H](C)O)c1ccc(NC(=O)c2cc(Br)ccc2O)cc1 ({Benzoyl(5-Br-2-OH)}-[X1]TKPKGTKPKG-NH2)
[11]
  MIC: 175 µM (≈ 250 µg/mL)
[12]
  Retention_time: 14.9 min
[10]
  MIC: 56 µM (≈ 80.1 µg/mL)
[1]
  Activity: Active
[2]
  Activity: Active
[3]
  IC50: > 200 µM
[4]
  IC50: > 200 µM
[5]
  selectivity ratio: > 1.1
[6]
  selectivity ratio: > 1.1
[13]
  Stability: Unstable
[7]
  Activity: Active
[8]
  Activity: Active

## C/C(=N\OCC(=O)N[C@H](C(=O)N[C@@H](CCCCN)C(=O)N1CCC[C@H]1C(=O)N[C@@H](CCCNC(=N)N)C(=O)O)[C@@H](C)O)c1ccc(NC(=O)c2cc(Br)ccc2O)cc1 ({Benzoyl(5-Br-2-OH)}-[X1]TKPR-OH)
[11]
  MIC: 45 µM (≈ 40 µg/mL)
[10]
  MIC: 225 µM (≈ 200 µg/mL)
[1]
  Activity: Active
[2]
  Activity: Active
[3]
  IC50: > 200 µM
[4]
  IC50: > 200 µM
[5]
  selectivity ratio: > 4.4
[6]
  selectivity ratio: > 4.4
[13]
  Stability: Unstable
[7]
  Activity: Active
[8]
  Activity: Active
